Measurements from ChEMBL document CHEMBL1687740, “Cellular accumulation and pharmacodynamic evaluation of the intracellular activity of CEM-101, a novel fluoroketolide, against Staphylococcus aureus, Listeria monocytogenes, and Legionella pneumophila in human THP-1 macrophages” (Antimicrob Agents Chemother, 2009).
≈ marks a conversion by molar mass, not a printed value. Calls of active or inactive are those of the source. No cut-off for these calls is given here.

Tests used:
[1] = test system: Listeria monocytogenes; experiment: Antibacterial activity against Listeria monocytogenes EGD after 24 hrs; assay type: functional
[2] = test system: Staphylococcus aureus; experiment: Antibacterial activity against methicillin-sensitive Staphylococcus aureus ATCC 25923 infected in human THP1 cells assessed as concentration required to no apparent bacterial growth after 24 hrs; assay type: functional, THP-1
Summary of the method: (§1)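 THP-1 macrophages infected, non-phagocytosed bacteria removed, then exposed 24 h over a concentration range. Postphagocytosis inoculum (2.74 ± 0.55) × 10⁶ CFU/mg protein. Hill fit (slope 1). […] Cs = no change from inoculum, by graphical intrapolation. n = 3.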

[3] = test system: Legionella pneumophila; experiment: Antibacterial activity against Legionella pneumophila infected in human THP1 cells assessed as decrease of CFU after 48 hrs relative to initial inoculum
[4] = test system: Staphylococcus aureus; experiment: Antibacterial activity against methicillin-sensitive Staphylococcus aureus ATCC 25923 assessed as concentration required to no apparent bacterial growth after 24 hrs; assay type: functional
Summary of the method: (§2)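 24-h concentration-response in Mueller-Hinton broth; original inoculum (0.97 ± 0.24) × 10⁶ CFU/ml. Hill equation fit (slope factor 1). Emax = log10 CFU decrease from inoculum extrapolated to infinite concentration. Cs = concentration giving CFU equal to inoculum, by graphical intrapolation. Counts under five taken as below detection. n = 3.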

[5] = test system: Listeria monocytogenes; experiment: Antibacterial activity against Listeria monocytogenes EGD at pH 5.5 to 7.4 after 24 hrs; assay type: functional; details: EGD-e
[6] = test system: Legionella pneumophila; experiment: Antibacterial activity against Legionella pneumophila ATCC 33153 at pH 6.5 to 7.4 after 48 hrs; assay type: functional; details: ATCC 33153, 48 h
[7] = test system: THP-1; experiment: Drug uptake in human THP1 cells after 24 hrs in presence of verapamil; assay type: ADME, cell-based; details: thp-1, 24 h
Summary of the method: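 Accumulation at 37°C, 10 mg/liter drug, with verapamil 150 μM for 24 h. Microbiological assay normalized to cell protein. n = 3.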

[8] = test system: Staphylococcus aureus; experiment: Antibacterial activity against methicillin-sensitive Staphylococcus aureus ATCC 25923 infected in human THP1 cells assessed as decrease of CFU after 24 hrs; assay type: functional, organism-based; details: ATCC 25923, THP-1, 24 h; summary of the method: as §1
[9] = test system: Legionella pneumophila; experiment: Antibacterial activity against Legionella pneumophila infected in human THP1 cells assessed as decrease of CFU after 48 hrs; details: THP-1, 48 h
[10] = test system: Listeria monocytogenes; experiment: Antibacterial activity against […] Listeria monocytogenes EGD assessed as decrease of CFU after 24 hrs relative to initial inoculum; assay type: functional, EGD-e
[11] = test system: THP-1; experiment: Drug uptake in human THP1 cells at acidic pH after 30 mins; assay type: ADME, cell-based; details: thp-1, 0.5 h
Summary of the method: (§3)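 30-min accumulation at 37°C, 10 mg/liter extracellular, in culture medium at varied pH. Microbiological drug assay normalized to cell protein, converted at 5 μl/mg protein. n = 3.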

[12] = test system: Staphylococcus aureus; experiment: Antibacterial activity against methicillin-sensitive Staphylococcus aureus ATCC 25923 infected in human THP1 cells assessed as decrease of CFU after 24 hrs relative to initial inoculum; assay type: functional, THP-1; summary of the method: as §1
[13] = test system: Staphylococcus aureus; experiment: Antibacterial activity against methicillin-sensitive Staphylococcus aureus ATCC 25923 assessed as decrease of CFU after 24 hrs; assay type: functional, organism-based; details: ATCC 25923, 24 h; summary of the method: as §2
[14] = test system: Staphylococcus aureus; experiment: Antibacterial activity against methicillin-sensitive Staphylococcus aureus ATCC 25923 at pH 5.5 to 7.4 after 24 hrs; assay type: functional
[15] = test system: THP-1; experiment: Drug uptake in human THP1 cells after 2 hrs in presence of monensin; assay type: ADME, cell-based; details: thp-1, 2 h
Summary of the method: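 Accumulation at 37°C, 10 mg/liter drug, with monensin 50 μM for 2 h. Microbiological assay normalized to cell protein. n = 3.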

[16] = test system: THP-1; experiment: Drug uptake in human THP1 cells at pH 6 to 7 after 30 mins; assay type: ADME, cell-based; details: thp-1, pH 6, 0.5 h; summary of the method: as §3
[17] = test system: Legionella pneumophila; experiment: Antibacterial activity against Legionella pneumophila ATCC 33153 after 48 hrs; assay type: functional; details: ATCC 33153, 48 h
Summary of the method: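 L. pneumophila MIC determined in α-ketoglutarate-buffered yeast extract broth, read after 48 h incubation.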

[18] = test system: Staphylococcus aureus; experiment: Antibacterial activity against methicillin-sensitive Staphylococcus aureus ATCC 25923 infected in human THP1 cells assessed as decrease of intracellular CFU at 4 mg/liter; assay type: functional
Summary of the method: (§4)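 Phagocytosed bacteria in THP-1 macrophages exposed to a fixed extracellular concentration of 0.7 or 4 mg/liter; intracellular CFU followed over 6 h; three independent experiments.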

[19] = test system: Staphylococcus aureus; experiment: Antibacterial activity against methicillin-sensitive Staphylococcus aureus ATCC 25923 assessed as decrease of CFU after 24 hrs relative to initial inoculum; assay type: functional; summary of the method: as §2
[20] = test system: Listeria monocytogenes; experiment: Antibacterial activity against […] Listeria monocytogenes EGD assessed as decrease of CFU after 24 hrs; assay type: functional, organism-based; details: EGD-e
[21] = test system: THP-1; experiment: Drug uptake in human THP1 cells after 24 hrs in presence of gemfibrozil; assay type: ADME, cell-based; details: thp-1, 24 h
Summary of the method: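 Accumulation at 37°C, 10 mg/liter drug, with gemfibrozil 250 μM for 24 h. Microbiological assay normalized to cell protein. n = 3.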

[22] = test system: Staphylococcus aureus; experiment: Antibacterial activity against methicillin-sensitive Staphylococcus aureus ATCC 25923 after 24 hrs; assay type: functional; details: ATCC 25923, 24 h
[23] = test system: Listeria monocytogenes; experiment: Antibacterial activity against […] Listeria monocytogenes EGD assessed as concentration required to no apparent bacterial growth after 24 hrs; assay type: functional, EGD-e
[24] = test system: Legionella pneumophila; experiment: Antibacterial activity against Legionella pneumophila infected in human THP1 cells assessed as concentration required to no apparent bacterial growth after 48 hrs
[25] = test system: Staphylococcus aureus; experiment: Antibacterial activity against methicillin-sensitive Staphylococcus aureus ATCC 25923 assessed as decrease of CFU at 4 mg/liter; assay type: functional, organism-based
Summary of the method: (§5)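 Short-term 6-h time-kill in broth at pH 7.4 at fixed extracellular concentrations of 0.7 or 4 mg/liter; CFU followed over time; three independent experiments.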

[26] = test system: Staphylococcus aureus; experiment: Antibacterial activity against methicillin-sensitive Staphylococcus aureus ATCC 25923 assessed as decrease of CFU at 0.7 mg/liter; assay type: functional, organism-based; summary of the method: as §5
[27] = test system: THP-1; experiment: Drug uptake in human THP1 cells after 24 hrs relative to extracellular concentration; assay type: ADME, cell-based; details: thp-1, 24 h
Summary of the method: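 THP-1 cells incubated at 37°C with drug at 10 mg/liter extracellular, accumulation followed up to 24 h. Cell-associated drug assayed microbiologically with S. aureus ATCC 25923, normalized to cell protein (Folin-Ciocalteu/biuret) and converted at 5 μl/mg protein to the cellular/extracellular concentration ratio. n = 3.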

[28] = test system: Staphylococcus aureus; experiment: Antibacterial activity against methicillin-sensitive Staphylococcus aureus ATCC 25923 infected in human THP1 cells assessed as decrease of intracellular CFU at 0.7 mg/liter; assay type: functional, organism-based; details: THP-1; summary of the method: as §4
[29] = test system: Staphylococcus aureus; experiment: Antibacterial activity against methicillin-sensitive Staphylococcus aureus ATCC 25923 by time kill study; assay type: functional; summary of the method: as §5

## CC[C@H]1OC(=O)[C@H](C)[C@@H](O[C@H]2C[C@@](C)(OC)[C@@H](O)[C@H](C)O2)[C@H](C)[C@@H](O[C@@H]2O[C@H](C)C[C@H](N(C)C)[C@H]2O)[C@](C)(O)C[C@@H](C)CN(C)[C@H](C)[C@@H](O)[C@]1(C)O [AZITHROMYCIN]
[1]
  MIC: 1 µg/mL (≈ 1.34 µM)
[2]
  Activity: 0.63 mg/L
[3]
  log10cfu: -0.83
[4]
  Activity: 0.29 mg/L
[5]
  MIC: inactive
[6]
  MIC: 10 ng/mL (≈ 0.0134 µM)
[7]
  Drug uptake: Active
[8]
  EC50: 0.024 µg/mL (≈ 0.032 µM)
[9]
  EC50: 2.86 µg/mL (≈ 3.82 µM)
[10]
  log10cfu: -0.81
[11]
  Drug uptake: Not Active
[12]
  log10cfu: -0.29
[13]
  EC50: 0.12 µg/mL (≈ 0.16 µM)
[14]
  MIC: inactive
[15]
  Drug uptake: Not Active
[16]
  Drug uptake: Active
[17]
  MIC: 16 ng/mL (≈ 0.0214 µM)
[18]; THP-1
  Activity: inactive
[19]
  log10cfu: -1
[20]
  EC50: 2.66 µg/mL (≈ 3.55 µM)
[21]
  Drug uptake: Active
[22]
  MIC: 0.5 µg/mL (≈ 0.668 µM)
[23]
  Activity: 11.6 mg/L
[24]
  Activity: 2.9 mg/L
[25]
  Activity: Active

## CC[C@H]1OC(=O)[C@H](C)[C@@H](O[C@H]2C[C@@](C)(OC)[C@@H](O)[C@H](C)O2)[C@H](C)[C@@H](O[C@@H]2O[C@H](C)C[C@H](N(C)C)[C@H]2O)[C@](C)(OC)C[C@@H](C)C(=O)[C@H](C)[C@@H](O)[C@]1(C)O [CLARITHROMYCIN]
[2]
  Activity: 0.84 mg/L
[4]
  Activity: 1.32 mg/L
[5]
  MIC: inactive
[7]
  Drug uptake: Active
[8]
  EC50: 0.046 µg/mL (≈ 0.0615 µM)
[12]
  log10cfu: -0.18
[13]
  EC50: 0.8 µg/mL (≈ 1.07 µM)
[14]
  MIC: inactive
[19]
  log10cfu: -1.41
[21]
  Drug uptake: Active

## CC[C@H]1OC(=O)[C@@](C)(F)C(=O)[C@H](C)[C@@H](O[C@@H]2O[C@H](C)C[C@H](N(C)C)[C@H]2O)[C@](C)(OC)C[C@@H](C)C(=O)[C@H](C)[C@H]2N(CCCCn3cc(-c4cccc(N)c4)nn3)C(=O)O[C@]12C [SOLITHROMYCIN]
[1]
  MIC: 0.004 µg/mL (≈ 0.00473 µM)
[2]
  Activity: 0.022 mg/L
[3]
  log10cfu: -1.03
[4]
  Activity: 0.06 mg/L
[5]
  MIC: 3.9 ng/mL (≈ 0.00462 µM)
[6]
  MIC: 5 ng/mL (≈ 0.00592 µM)
[7]
  Drug uptake: Active
[8]
  EC50: 0.0068 µg/mL (≈ 0.00805 µM)
[9]
  EC50: 0.052 µg/mL (≈ 0.0615 µM)
[10]
  log10cfu: -0.66
[26]
  Activity: Active
[11]
  Drug uptake: Not Active
[12]
  log10cfu: -0.86
[27]
  fold change (FC): 350
[13]
  EC50: 0.03 µg/mL (≈ 0.0355 µM)
[14]; ATCC 25923, 24 h
  MIC: 0.06 µg/mL (≈ 0.071 µM)
[28]
  Activity: Active
[15]
  Drug uptake: Not Active
[16]
  Drug uptake: Active
[17]
  MIC: 4 ng/mL (≈ 0.00473 µM)
[18]
  log10cfu: 1.5
[19]
  log10cfu: -1.37
[20]
  EC50: 0.02 µg/mL (≈ 0.0237 µM)
[21]
  Drug uptake: Active
[29]
  Time: 6 h
[22]
  MIC: 0.06 µg/mL (≈ 0.071 µM)
[23]
  Activity: 0.11 mg/L
[24]
  Activity: 0.018 mg/L

## CC[C@H]1OC(=O)[C@H](C)C(=O)[C@H](C)[C@@H](O[C@@H]2O[C@H](C)C[C@H](N(C)C)[C@H]2O)[C@](C)(OC)C[C@@H](C)C(=O)[C@H](C)[C@H]2N(CCCCn3cnc(-c4cccnc4)c3)C(=O)O[C@]12C [TELITHROMYCIN]
[2]
  Activity: >50 mg/L
[4]
  Activity: 3.4 mg/L
[5]
  MIC: inactive
[7]
  Drug uptake: Active
[8]
  EC50: 0.11 µg/mL (≈ 0.135 µM)
[12]
  log10cfu: 0.04
[13]
  EC50: 1.78 µg/mL (≈ 2.19 µM)
[14]
  MIC: inactive
[19]
  log10cfu: -1.23
[21]
  Drug uptake: Active
